Target: T1, human GPR119 receptor (G protein-coupled receptor 119) (Homo sapiens, UniProt Q8TDV5)
T1 sequence (Q8TDV5 1-335): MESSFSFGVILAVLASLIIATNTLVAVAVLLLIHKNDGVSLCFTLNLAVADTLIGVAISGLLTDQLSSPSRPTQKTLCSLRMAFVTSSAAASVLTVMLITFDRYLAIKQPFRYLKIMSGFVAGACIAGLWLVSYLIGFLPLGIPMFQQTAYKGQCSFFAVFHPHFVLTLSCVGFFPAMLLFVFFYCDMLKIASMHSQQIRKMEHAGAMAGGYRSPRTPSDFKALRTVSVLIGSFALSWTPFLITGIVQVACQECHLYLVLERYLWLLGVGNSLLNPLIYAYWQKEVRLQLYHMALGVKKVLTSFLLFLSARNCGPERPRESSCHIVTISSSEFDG
Test: HTRF cAMP accumulation assay, stable HEK293 cells
Type: cell-based
Method in brief: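 HEK293 cells stably transfected with human GPR119, selected in 800 µg/ml geneticin and kept in 400 µg/ml G418. Test compound in DMEM with 2.5% fatty acid-free BSA, 30 min at room temperature. HTRF read (d2-cAMP plus Eu-cryptate anti-cAMP, 2 h, ex 337/em 665 and 620 nm). cAMP taken from a standard curve; EC50 from a sigmoidal fit; five independent experiments.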

Compound | EC50 [µM]
CC(C)c1noc(C2CCN(c3ncnc(Nc4ccc(S(C)(=O)=O)cc4F)c3[N+](=O)[O-])CC2)n1 [AR231453] | 0.011
CCCCC/C=C\C/C=C\C/C=C\CCCCCCC(=O)NCCO [Dihomo-γ-linolenoyl ethanolamide] | 25.6
CC/C=C\C/C=C\C/C=C\C/C=C\C/C=C\CCCC(=O)NCCO [Eicosapentaenoyl ethanolamide] | 65.6
CC(C)(C)OC(=O)N1CCC(OCc2nc(-c3ccncc3)no2)CC1 [PSN632408] | 7.61
CCCCCCCC/C=C\CCCCCCCC(=O)NCCc1ccc(O)c(O)c1 [Oleoyl dopamine] | 54.8
CCCCCCCC/C=C\CCCCCCCC(=O)NCCO [Oleoyl ethanolamide] | 7.65
CCCCC/C=C\C/C=C\C/C=C\C/C=C\CCCCCC(=O)NCCO [Docosatetra-7Z,10Z,13Z,16Z-enoyl ethanolamide] | 40.2
CC/C=C\C/C=C\C/C=C\C/C=C\C/C=C\C/C=C\CCC(=O)NCCO [Docosahexaenoyl ethanolamide] | 63.8
CCCCCCCCCCCCCCCC(=O)NCCO [Palmitoyl ethanolamide] | 10.1
CCCCCCCC/C=C\CCCCCCCC(N)=O [Oleamide] | 42.9
CCCCC/C=C\C/C=C\CCCCCCCC(=O)NCCO [Linoleoyl ethanolamide] | 8.11
